From ChEMBL document CHEMBL4390672, “Development of Covalent Ligands for G Protein-Coupled Receptors: A Case for the Human Adenosine A3 Receptor” (J Med Chem, 2019)
Positions count from the first letter of the chain named.

Columns and labels:
[1] = target: T1, Adenosine receptor A3 (Homo sapiens) (UniProt P0DMS8); assay: Displacement of [3H]PSB11 from human A3 adenosine receptor expressed in CHO cell membranes measured after 2 hrs by scintillation spectrometric method
T1 sequence (whole entry): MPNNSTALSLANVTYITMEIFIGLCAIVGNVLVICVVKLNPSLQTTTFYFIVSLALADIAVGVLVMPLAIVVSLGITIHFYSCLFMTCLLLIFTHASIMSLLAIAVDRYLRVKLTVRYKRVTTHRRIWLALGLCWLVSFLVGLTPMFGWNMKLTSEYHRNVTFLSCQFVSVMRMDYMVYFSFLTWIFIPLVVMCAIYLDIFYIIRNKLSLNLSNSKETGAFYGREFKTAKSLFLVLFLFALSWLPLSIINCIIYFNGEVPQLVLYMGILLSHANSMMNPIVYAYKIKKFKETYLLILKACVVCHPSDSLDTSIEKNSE

Adenosine receptor A3 [2] = target: T2, Adenosine receptor A3 (Homo sapiens, UniProt P0DMS8); assay: Irreversible displacement of [3H]PSB11 from human A3 adenosine receptor expressed in CHO cell membranes measured up to 240 mins by scintillation spectrometric method; conditions: in the assay text read “Displacement” for “Irreversible displacement”
T2 sequence (P0DMS8 whole entry): T1 sequence (whole entry)
Summary of the method: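 Bound radioligand sampled at time points up to 240 min, then filtered and counted. Competitor kon (k3) and koff (k4) obtained by Motulsky–Mahan fitting, using [3H]PSB-11 k1 and k2 from earlier work.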

[3] = tested on: T3, Adenosine receptor A3 (Homo sapiens), P0DMS8 [Y265F]; assay: Displacement of [3H]PSB11 from human A3 adenosine receptor Y265F (7.36) mutant transiently expressed in CHOK1 cell membranes measured after 2 hrs by scintillation spectrometric method
T3 sequence (whole entry): T1 sequence (whole entry) with Y265F
Summary of the method: (§1)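 CHO-K1 cells transfected by PEI (3:1, 20 µg DNA/dish) with WT or Y265F7.36 hA3AR, then given 5 mM sodium butyrate for 24 h before membrane preparation.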

Adenosine receptor A3 [4] = target: T2, Adenosine receptor A3; assay: Competitive surmountable antagonist activity at human A3 adenosine receptor expressed in CHO cell membranes assessed as inhibition of 2-Cl-IB-MECA-induced [35S]-GTPgammaS binding preincubated for 60 mins followed by 2-Cl-IB-MECA and [35S]-GTPgammaS addition and measured after 30 mins; format: functional; conditions: read-out: pA2 (converted)
[5] = target: T4, Adenosine receptor A2b (Homo sapiens) (UniProt P29275); assay: Displacement of [3H]PSB-603 from human A2B adenosine receptor expressed in CHO cell membranes at 1 uM measured after 2 hrs by scintillation spectrometric method relative to control
T4 sequence (whole entry): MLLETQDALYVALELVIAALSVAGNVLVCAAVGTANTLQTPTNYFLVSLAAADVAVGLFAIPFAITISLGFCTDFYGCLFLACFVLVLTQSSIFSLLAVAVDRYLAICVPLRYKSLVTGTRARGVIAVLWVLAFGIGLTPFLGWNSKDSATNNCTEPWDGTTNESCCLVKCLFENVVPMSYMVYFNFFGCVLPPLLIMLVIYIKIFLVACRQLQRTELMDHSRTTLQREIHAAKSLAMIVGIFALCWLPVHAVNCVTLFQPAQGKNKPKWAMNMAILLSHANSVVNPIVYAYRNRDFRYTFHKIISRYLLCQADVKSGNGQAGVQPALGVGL

[6] = target: T1, Adenosine receptor A3 (Homo sapiens); assay: (§2) Reversible displacement of [3H]PSB11 from human A3 adenosine receptor expressed in CHO cell membranes assessed as residual binding level at 10 times Ki incubated for 2 hrs followed by 4 times membrane washout and subsequent [3H]PSB11 addition by scintillation spectrometric method relative to control
Summary of the method: (§3)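 Samples then either taken unwashed or put through four centrifugation wash cycles before exposure to [3H]PSB-11. Remaining specific binding was normalized to vehicle (100%). Three experiments in duplicate; unpaired t test.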

Adenosine receptor A3 [7] = target: T2, Adenosine receptor A3; assay: Competitive surmountable antagonist activity at human A3 adenosine receptor expressed in CHO cell membranes assessed as inhibition of 2-Cl-IB-MECA-induced [35S]-GTPgammaS binding measured after 30 mins; format: functional; conditions: read-out: pA2 (converted)
[8] = target: T1, Adenosine receptor A3 (Homo sapiens); assay: Displacement of [3H]PSB11 from human A3 adenosine receptor transiently expressed in CHOK1 cell membranes measured after 2 hrs by scintillation spectrometric method; summary of the method: as §1
[9] = target: T1, Adenosine receptor A3 (Homo sapiens); assay: Reversible displacement of [3H]PSB11 from human A3 adenosine receptor expressed in CHO cell membranes assessed as residual binding level at 10 times Ki measured after 2 hrs by scintillation spectrometric method relative to control; summary of the method: as §3
[10] = target: T1, Adenosine receptor A3 (Homo sapiens); assay: Displacement of [3H]PSB11 from human A3 adenosine receptor expressed in CHO cell membranes by scintillation spectrometric method; conditions: TDE = time-dependent effect
Summary of the method: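 CHO membranes stably expressing hA3AR (15 µg) in 50 mM Tris-HCl, 5 mM MgCl2, 0.01% CHAPS, 1 mM EDTA, pH 7.4, with ~10 nM [3H]PSB-11 and six competitor concentrations, 120 min at 25 °C. Nonspecific binding defined with 100 µM NECA. Filtration, then scintillation counting; one-site fit, Cheng-Prusoff Ki; three experiments in duplicate.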

[11] = tested on: T3, Adenosine receptor A3 (Homo sapiens), P0DMS8 [Y265F]; assay: Displacement of [3H]PSB11 from human A3 adenosine receptor Y265F (7.36) mutant transiently expressed in CHOK1 cell membranes assessed as residual binding level at 10 times IC50 incubated for 2 hrs followed by 4 times membrane washout and subsequent [3H]PSB11 addition by scintillation spectrometric method
Summary of the method: (§4)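 Membranes then either unwashed or washed four times before [3H]PSB-11 exposure. Binding normalized to vehicle (100%); three experiments in duplicate.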

[12] = target: T1, Adenosine receptor A3 (Homo sapiens); assay: as §2, with “Irreversible” for “Reversible”, “ans” for “and”
Summary of the method: (§5)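 Membranes then either unwashed or washed four times by centrifugation before [3H]PSB-11 addition. Specific binding normalized to vehicle (100%); three experiments in duplicate; unpaired t test.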

[13] = tested on: T3, Adenosine receptor A3 (Homo sapiens), P0DMS8 [Y265F]; assay: Displacement of [3H]PSB11 from human A3 adenosine receptor Y265F (7.36) mutant transiently expressed in CHOK1 cell membranes assessed as residual binding level at 10 times IC50 measured after 2 hrs by scintillation spectrometric method; summary of the method: as §4
[14] = target: T1, Adenosine receptor A3 (Homo sapiens); assay: Irreversible displacement of [3H]PSB11 from human A3 adenosine receptor expressed in CHO cell membranes assessed as residual binding level at 10 times Ki measured after 2 hrs by scintillation spectrometric method relative to control; summary of the method: as §5
[15] = target: T1, Adenosine receptor A3 (Homo sapiens); assay: Displacement of [3H]PSB11 from human A3 adenosine receptor expressed in CHO cell membranes at 10 uM measured after 2 hrs by scintillation spectrometric method relative to control

For `CCCn1c(=O)c2c(nc3cc(OC)ccn32)n(CCCCOC(=O)c2cccc(S(=O)(=O)F)c2)c1=O`, the inhibition [1] was “Dose-dependent effect”.
With `CCCn1c(=O)c2c(nc3cc(OC)ccn32)n(CCCNC(=O)c2ccc(S(C)(=O)=O)cc2)c1=O` the Ki (Adenosine receptor A3 [2]) was 525 nM, the pIC50(app) [3] was 6.1 and the inhibition [1] was “Dose-dependent effect”. It also gave a Kb (Adenosine receptor A3 [4]) of 1260 nM, an inhibition [5] of 0% and an Activity [6] of 97.6%. It also gave a Kb (Adenosine receptor A3 [7]) of 631 nM, a pIC50(app) [8] of 5.9 and an Activity [9] of 19.8%.
With `CCCn1c(=O)c2c(nc3cc(OC)ccn32)n(CCCNC(=O)c2cccc(S(=O)(=O)F)c2)c1=O` the inhibition [1] was “Dose-dependent effect”.
For `CCCn1c(=O)c2c(nc3cc(OC)ccn32)n(CCCCNC(=O)c2ccc(S(=O)(=O)F)cc2)c1=O`, the inhibition [1] was “Dose-dependent effect”.
In the case of `CCCn1c(=O)c2c(nc3cc(OC)ccn32)n(CCCOC(=O)c2ccc(S(=O)(=O)F)cc2)c1=O`, the inhibition [1] is reported as “Dose-dependent effect”.
With `CCCn1c(=O)c2c(nc3cc(OC)ccn32)n(CCOC(=O)c2cccc(S(=O)(=O)F)c2)c1=O` the inhibition [1] was “Dose-dependent effect”.
For `CCCn1c(=O)c2c(nc3cc(OC)ccn32)n(CCCCNC(=O)c2cccc(S(=O)(=O)F)c2)c1=O`, the inhibition [1] was “Dose-dependent effect”.
`CCCn1c(=O)c2c(nc3cc(OC)ccn32)n(CCCNC(=O)c2ccc(S(=O)(=O)F)cc2)c1=O` was tested, and the inhibition [10] was “Tde”, the Activity [11] was 91% and the inhibition [1] was “Dose-dependent effect”. The Activity [12] was 8.7%, the Activity [13] was 7.2% and the Activity [14] was 11.3%.
`CCCn1c(=O)c2c(nc3cc(OC)ccn32)n(CCOC(=O)c2ccc(S(=O)(=O)F)cc2)c1=O` was tested, and the inhibition [1] was “Dose-dependent effect”.
For `CCCn1c(=O)c2c(nc3cc(OC)ccn32)n(CCNC(=O)c2ccc(S(=O)(=O)F)cc2)c1=O`, the inhibition [1] was “Dose-dependent effect” and the inhibition [15] was 27%.
`CCCn1c(=O)c2c(nc3cc(OC)ccn32)n(CCNC(=O)c2cccc(S(=O)(=O)F)c2)c1=O` was tested, and the inhibition [1] was “Dose-dependent effect” and the inhibition [15] was 18%.
`CCCn1c(=O)c2c(nc3cc(OC)ccn32)n(CCCCOC(=O)c2ccc(S(=O)(=O)F)cc2)c1=O` was tested, and the inhibition [1] was “Dose-dependent effect”.
In the case of `CCCn1c(=O)c2c(nc3cc(OC)ccn32)n(CCCOC(=O)c2cccc(S(=O)(=O)F)c2)c1=O`, the inhibition [1] is reported as “Dose-dependent effect”.
